Where “and” joins values, the source holds several entries; their conditions need not be identical. Identical values can stand only once. Calls of active or inactive are those of the source. No cut-off for these calls is given here. Where a SMILES comes first, the peptide text is derived from it. Bridges are numbered along the chain shown (N, C = ends). [ ]: non-standard residue; d: D form. The star is where a group is joined. X1 = CC[C@H](C)CCCCC(=O)*; dDab = NCC[C@@H](N)C(=O)O; Dab = NCC[C@H](N)C(=O)O
Tests used:
Cell membrane [1] = assay: Disruption of cell membrane in methicillin resistant Staphylococcus aureus ATCC BAA 1556 assessed as increase in PI fluorescence intensity at 4 times of MIC measured after 1 hrs by PI staining based flow cytometric analysis
Summary of the method: (§1)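 Mid-log cells grown in Mueller Hinton broth, washed in 10 mM Tris pH 7.4, 10^7 CFU/mL, treated at MIC and 4× MIC for 1 h. Pelleted, washed, PI-stained for 15 min at 37 °C in the dark, then counted by flow cytometry for % PI-positive cells. PBS-treated cells as negative control, 10% Triton X-100 as positive control. Run in triplicate; two-tailed unpaired t-test.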

Cell membrane [2] = assay: Disruption of cell membrane in Escherichia coli ATCC BAA-2452 assessed as increase in PI fluorescence intensity at MIC measured after 1 hrs by PI staining based flow cytometric analysis; format: subcellular
Summary of the method: (§2)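 Mid-log E. coli ATCC BAA-2452 grown in Mueller Hinton broth, washed thrice and resuspended at 10^7 CFU/mL in 10 mM Tris pH 7.4. […] Controls: PBS (negative) and 10% Triton X-100 (positive). Triplicate; two-tailed unpaired t-test.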

Cell membrane [3] = assay: Disruption of cell membrane in methicillin resistant Staphylococcus aureus ATCC BAA 1556 assessed as increase in PI fluorescence intensity at MIC measured after 1 hrs by PI staining based flow cytometric analysis; format: subcellular; summary of the method: as §1
Cell membrane [4] = assay: Disruption of cell membrane in Escherichia coli ATCC BAA-2452 assessed as increase in PI fluorescence intensity at 4 times of MIC measured after 1 hrs by PI staining based flow cytometric analysis; format: subcellular; summary of the method: as §2
Escherichia coli [5] = assay: Bactericidal activity against […] Escherichia coli ATCC BAA 2452 assessed as inhibition of bacterial growth at 4 times of MIC incubated for 2.5 hrs by Time kill assay; format: functional
Summary of the method: (§3)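 Aliquots taken every 30 min for 4 h and plated on agar for viable colony counts. Two independent experiments in triplicate.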

Staphylococcus aureus [6] = assay: Bactericidal activity against methicillin resistant Staphylococcus aureus ATCC BAA 1556 assessed as inhibition of bacterial growth at 4 times of MIC incubated for 3 hrs by Time kill assay; format: functional; summary of the method: as §3
Lipid bilayer = assay: Induction of membrane disruption in mammalian membrane mimic DOPC/cholesterol (10:1) large unilamellar vesicles assessed as induction of dye leakage at 50 ug/ml measured after 100 mins by calcein dye based analysis; format: cell membranes; settings: dose 50.0 µg/ml
Summary of the method: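 LUVs loaded with calcein: DOPC/DOPG 7:3 w/w (bacterial mimic) or DOPC/cholesterol 10:1 w/w (mammalian mimic). Mixed 1:1 by volume with peptide at 5, 10, 20, 30 or 50 μg/mL. Fluorescence (ex 490/em 520 nm) read every 10 min for 100 min. Leakage expressed relative to 10% Triton X-100 lysis (100%), after subtracting liposome background. Triplicate.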

Klebsiella pneumoniae = assay: Antibacterial activity against Klebsiella pneumoniae ATCC BAA 1705 assessed as inhibition of bacterial growth incubated for 24 hrs by CLSI based broth microdilution method; format: functional; settings: read-out: MIC
Pseudomonas aeruginosa = assay: Antibacterial activity against Pseudomonas aeruginosa […] assessed as inhibition of bacterial growth incubated for 24 hrs by CLSI based broth microdilution method; format: functional
Staphylococcus aureus [7] = assay: Antibacterial activity against Staphylococcus aureus ATCC 29213 assessed as inhibition of bacterial growth incubated for 24 hrs by CLSI based broth microdilution method; format: functional
Staphylococcus aureus [8] = assay: Antibacterial activity against methicillin resistant Staphylococcus aureus ATCC BAA 1556 assessed as inhibition of bacterial growth incubated for 24 hrs by CLSI based broth microdilution method; format: functional
Escherichia coli [9] = assay: Antibacterial activity against Escherichia coli ATCC 25922 assessed as inhibition of bacterial growth incubated for 24 hrs by CLSI based broth microdilution method; format: functional
Erythrocyte = assay: Hemolytic activity in human RBC incubated for 2 hrs by spectrophotometrical analysis; format: toxicity, cell-based
Summary of the method: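 Human erythrocytes (4% suspension in PBS) mixed 1:1 with 2-fold serial peptide dilutions, 2 h at 37 °C without agitation. After centrifugation, supernatant hemoglobin read at 567 nm. 0% hemolysis set by PBS, 100% by 1% Triton X-100. HC50 is the concentration giving 50% hemolysis.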

Escherichia coli [10] = assay: Antibacterial activity against Escherichia coli ATCC 25922 assessed as fold increase in MIC incubated for 24 hrs in presence of Ca2+ ions by CLSI based broth microdilution method; format: functional
Summary of the method: (§4)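 E. coli MICs by CLSI broth microdilution in cation-adjusted Mueller Hinton broth. […] Inoculum was 10^6 CFU/mL with 2-fold serial peptide dilutions, incubated 24 h at 37 °C. MIC is the lowest concentration inhibiting growth. Three independent assays, each in triplicate.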

Escherichia coli [11] = assay: Antibacterial activity against Escherichia coli ATCC 25922 assessed as fold increase in MIC incubated for 24 hrs in presence of K+ ions by CLSI based broth microdilution method; format: functional; summary of the method: as §4
Escherichia coli [12] = assay: Antibacterial activity against Escherichia coli ATCC 25922 assessed as fold increase in MIC incubated for 24 hrs in presence of Na+ ions by CLSI based broth microdilution method; format: functional; summary of the method: as §4
Escherichia coli [13] = assay: Antibacterial activity against Escherichia coli ATCC 25922 assessed as fold increase in MIC incubated for 24 hrs in presence of NH4+ ions by CLSI based broth microdilution method; format: functional; summary of the method: as §4
Staphylococcus aureus [14] = assay: Antibacterial activity against methicillin resistant Staphylococcus aureus ATCC BAA 1556 assessed as fold increase in MIC incubated for 24 hrs in presence of K+ ions by CLSI based broth microdilution method; format: functional
Summary of the method: (§5)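 CLSI broth microdilution. Overnight cultures diluted in cation-adjusted Mueller Hinton broth to 10^6 CFU/mL, mixed 1:1 with 2-fold serial peptide dilutions, 24 h at 37 °C. […] MIC is the lowest concentration inhibiting growth. Three independent assays in triplicate.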

Staphylococcus aureus [15] = assay: Antibacterial activity against methicillin resistant Staphylococcus aureus ATCC BAA 1556 assessed as fold increase in MIC incubated for 24 hrs in presence of Ca2+ ions by CLSI based broth microdilution method; format: functional; summary of the method: as §5
Staphylococcus aureus [16] = assay: Antibacterial activity against methicillin resistant Staphylococcus aureus ATCC BAA 1556 assessed as fold increase in MIC incubated for 24 hrs in presence of Na+ ions by CLSI based broth microdilution method; format: functional; summary of the method: as §5
Staphylococcus aureus [17] = assay: Antibacterial activity against methicillin resistant Staphylococcus aureus ATCC BAA 1556 assessed as fold increase in MIC incubated for 24 hrs in presence of NH4+ ions by CLSI based broth microdilution method; format: functional; summary of the method: as §5
Staphylococcus aureus [18] = assay: Antibacterial activity against methicillin resistant Staphylococcus aureus ATCC BAA 1556 assessed as fold increase in MIC incubated for 24 hrs in presence of Mg2+ ions by CLSI based broth microdilution method; format: functional; summary of the method: as §5
Escherichia coli [19] = assay: Antibacterial activity against Escherichia coli ATCC 25922 assessed as fold increase in MIC incubated for 24 hrs in presence of Mg2+ ions by CLSI based broth microdilution method; format: functional; summary of the method: as §4

Compound | MIC (Klebsiella pneumoniae) [µg/mL] | MIC (Pseudomonas aeruginosa) [µg/mL] | MIC (Staphylococcus aureus [7]) | MIC (Staphylococcus aureus [8]) | MIC (Escherichia coli [9]) | other results
CC[C@H](C)CCCCC(=O)N[C@@H](CCN)C(=O)N[C@H](C(=O)N[C@@H](CCN)C(=O)N[C@H]1CCNC(=O)[C@H]([C@@H](C)O)NC(=O)[C@H](CCN)NC(=O)[C@H](CCN)NC(=O)[C@H](CC(C)C)NC(=O)[C@@H](Cc2ccccc2)NC(=O)[C@@H](CCN)NC1=O)[C@@H](C)O (X1-[Dab]T[Dab][Dab][dDab][dF]L[Dab][Dab]T; lactam 4-C) | – | – | – | – | – | Activity (Cell membrane [1]): inactive; Activity (Cell membrane [2]): inactive; Activity (Cell membrane [3]): inactive; Activity (Cell membrane [4]): inactive
CC[C@H](C)CCCCC(=O)N[C@@H](CCN)C(=O)N[C@H](C(=O)N[C@@H](CCN)C(=O)N[C@H]1CCNC(=O)[C@H]([C@@H](C)O)NC(=O)[C@H](CCN)NC(=O)[C@H](CCN)NC(=O)[C@H](CC(C)C)NC(=O)[C@@H](Cc2ccccc2)NC(=O)[C@H](CCN)NC1=O)[C@@H](C)O (X1-[Dab]T[Dab][Dab][Dab][dF]L[Dab][Dab]T; lactam 4-C) | – | – | – | – | – | inhibition (INH) (Escherichia coli [5]): 100%
CCCCCCCCCC(=O)N[C@@H](Cc1c[nH]c2ccccc12)C(=O)N[C@H](CC(N)=O)C(=O)N[C@@H](CC(=O)O)C(=O)N[C@@H]1C(=O)NCC(=O)N[C@@H](CCCN)C(=O)N[C@@H](CC(=O)O)C(=O)N[C@H](C)C(=O)N[C@@H](CC(=O)O)C(=O)NCC(=O)N[C@H](CO)C(=O)N[C@@H]([C@H](C)CC(=O)O)C(=O)N[C@@H](CC(=O)c2ccccc2N)C(=O)O[C@@H]1C | – | – | – | – | – | Activity (Cell membrane [1]): inactive; Activity (Cell membrane [2]): inactive; Activity (Cell membrane [3]): inactive; inhibition (INH) (Staphylococcus aureus [6]): 100%; Activity (Lipid bilayer): 7%; Activity (Cell membrane [4]): inactive
H-RWWRRWR-NH2 | > 100 | > 100 | 100 µg/mL | 100 µg/mL | > 100 µg/mL and > 83.3 µM | –
H-RWRRWWR-NH2 | > 100 | > 100 | 100 µg/mL | 100 µg/mL | > 100 µg/mL and > 83.3 µM | –
Ac-RWARRWARWWRR-NH2 | > 100 | 100 | – | – | 100 µg/mL | HC50 (Erythrocyte): 110 ug ml-1 and 58.4 µM
H-AAWRRWWRRA-NH2 | > 100 | > 100 | > 100 µg/mL and > 70.7 µM | > 100 µg/mL and > 70.7 µM | > 100 µg/mL and > 70.7 µM | –
H-KWIKKWIKWWKK-NH2 | – | – | – | – | – | fold change (FC) (Escherichia coli [10]): 2; fold change (FC) (Escherichia coli [11]): 2; fold change (FC) (Escherichia coli [12]): 2; fold change (FC) (Escherichia coli [13]): 2; fold change (FC) (Staphylococcus aureus [14]): 2; fold change (FC) (Staphylococcus aureus [15]): 2; fold change (FC) (Staphylococcus aureus [16]): 2; fold change (FC) (Staphylococcus aureus [17]): 2; fold change (FC) (Staphylococcus aureus [18]): 2; fold change (FC) (Escherichia coli [19]): 2
H-RAWRRWWARA-NH2 | > 100 | > 100 | > 100 µg/mL and > 70.7 µM | > 100 µg/mL and > 70.7 µM | > 100 µg/mL and > 70.7 µM | –
H-RWWRRAWR-NH2 | > 100 | > 100 | > 100 µg/mL and > 78.7 µM | > 100 µg/mL and > 78.7 µM | > 100 µg/mL and > 78.7 µM | –
H-RWARRWWR-NH2 | > 100 | > 100 | > 100 µg/mL and > 78.7 µM | > 100 µg/mL and > 78.7 µM | > 100 µg/mL and > 78.7 µM | –
H-RWIRRWIRWWRR-NH2 | 12.5 | – | – | – | – | fold change (FC) (Escherichia coli [10]): 2; fold change (FC) (Escherichia coli [11]): 2; fold change (FC) (Escherichia coli [12]): 2; fold change (FC) (Escherichia coli [13]): 2; fold change (FC) (Staphylococcus aureus [14]): 2; fold change (FC) (Staphylococcus aureus [15]): 2; fold change (FC) (Staphylococcus aureus [16]): 2; fold change (FC) (Staphylococcus aureus [17]): 2; fold change (FC) (Staphylococcus aureus [18]): 2; fold change (FC) (Escherichia coli [19]): 2
H-RWWRRAWRAA-NH2 | > 100 | > 100 | > 100 µg/mL and > 70.7 µM | > 100 µg/mL and > 70.7 µM | > 100 µg/mL and > 70.7 µM | –
H-AWWRRAWRR-NH2 | > 100 | > 100 | > 100 µg/mL and > 74.5 µM | > 100 µg/mL and > 74.5 µM | > 100 µg/mL and > 74.5 µM | –
